The source made the active and inactive calls.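 The calls were made as follows: active = inhibition of 30% or more at any tested concentration; inactive = the rest.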

This assay has as its target M1-family alanyl aminopeptidase PfA-M1 (Plasmodium falciparum 3D7). As to the kind of experiment: inhibition of malaria M1 alanyl aminopeptidase – biochemical, QFRET, H-Leu-NHMec substrate, set 2, dose response (AID 602213). Particulars: recombinant PfM1AAP, H-Leu-NHMec fluorogenic cleavage; for inhibition: at 100 µM (top of the series). The essentials: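 Material: Purified recombinant PfM1AAP, an M1-family alanyl aminopeptidase of Plasmodium falciparum | Technique: Fluorescence at 370/460 nm | Times: 90 min reaction at room temperature | Medium: Tris buffer pH 7.5, CoCl2, 2% DMSO | Compound dosing: 10 concentrations, 0.2–100 µM, 1:2 steps | Also added: H-Leu-NHMec fluorogenic peptide substrate, 0.1 mM final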

`O=C(NCc1ccc(F)cc1)C1CCN(S(=O)(=O)c2ccc(Br)s2)CC1`: the IC50 was 5.05 µM. `O=C(NCc1ccc2c(c1)OCO2)C1CCN(S(=O)(=O)c2ccc(Br)s2)CC1`: the IC50 is 1.54 µM. Turning to `O=C(NCc1ccccc1)C1CCN(S(=O)(=O)c2ccc(Br)s2)CC1`, the IC50 was 2.26 µM.

Consider `CC[C@H](C)[C@H](NC(=O)c1ccc(C(C)(C)C)cc1)C(=O)NCc1ccc(Cl)cc1`, for which the inhibition result was “inactive”. Still for that read-out and setting: next, `CC[C@H](C)[C@H](NS(=O)(=O)c1ccc(Br)s1)C(=O)NCc1ccc(Cl)cc1`: “inactive”; `CC[C@H](C)[C@H](NC(=O)c1ccc(C(C)(C)C)cc1)C(=O)NCc1ccc2c(c1)OCO2`: “inactive”. Turning to `O=C(NCc1ccc(Cl)cc1)C1CCN(S(=O)(=O)c2ccc(Br)s2)CC1`, the IC50 is 14.6 µM. As for `CC[C@H](C)[C@H](NS(=O)(=O)c1ccc(Br)s1)C(=O)NCc1ccc2c(c1)OCO2`, the inhibition entry was “inactive”.

By IC50 is commonly meant the concentration needed to halve the response being measured.

Values taken from PubChem BioAssay AID602213 (Southern Research Specialized Biocontainment Screening …, 2012).
